{"source": "ChEMBL document CHEMBL4138273", "about": "“Cysteine-Derived Pleurotin Congeners from the Nematode-Trapping Basidiomycete Hohenbuehelia grisea” (J Nat Prod, 2018)", "key": {"Mucor plumbeus": {"system": "Mucor plumbeus", "assay": "Antimicrobial activity against Mucor plumbeus MUCL 49355 after 16 to 48 hrs by serial dilution method", "format": "functional", "method_in_brief": "(§1)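 Yeasts and filamentous fungi were tested by serial dilution in 96-well plates in YMG medium. Inoculum was adjusted to 6.7 × 10^5 cells/mL. Highest tested level was 67 μg/mL (from 20 μL of 1 mg/mL stock) or 100 μg/mL (from 20 μL of 1.5 mg/mL stock). Ethanol (20 μL) was the negative control.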"}, "Yamadazyma tenuis": {"system": "Yamadazyma tenuis", "assay": "Antimicrobial activity against Candida tenuis MUCL 29892 after 16 to 48 hrs by serial dilution method", "format": "functional", "method_in_brief": "as §1"}, "[1]": {"system": "Schizosaccharomyces pombe", "assay": "Antimicrobial activity against Schizosaccharomyces pombe DSM 70572 after 16 to 48 hrs by serial dilution method", "format": "functional, organism-based", "method_in_brief": "as §1"}, "Wickerhamomyces anomalus": {"system": "Wickerhamomyces anomalus", "assay": "Antimicrobial activity against Pichia anomala DSM 6766 after 16 to 48 hrs by serial dilution method", "format": "functional", "method_in_brief": "as §1"}, "Candida albicans": {"system": "Candida albicans", "assay": "Antimicrobial activity against Candida albicans DSM 1665 after 16 to 48 hrs by serial dilution method", "format": "functional", "method_in_brief": "as §1"}, "Rhodotorula glutinis": {"system": "Rhodotorula glutinis", "assay": "Antimicrobial activity against Rhodotorula glutinis DSM 10134 after 16 to 48 hrs by serial dilution method", "format": "functional", "method_in_brief": "as §1"}, "Mucor hiemalis": {"system": "Mucor hiemalis", "assay": "Antimicrobial activity against Mucor hiemalis DSM 2656 after 16 to 48 hrs by serial dilution method", "format": "functional", "method_in_brief": "as §1"}, "Bacillus subtilis": {"system": "Bacillus subtilis", "assay": "Antimicrobial activity against Bacillus subtilis DSM10 after 16 to 48 hrs by serial dilution method", "format": "functional", "method_in_brief": "(§2)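 Inoculum was adjusted to 6.7 × 10^5 cells/mL. Top concentration was 67 μg/mL (20 μL of 1 mg/mL stock) or 100 μg/mL (20 μL of 1.5 mg/mL stock). Ethanol (20 μL) served as negative control.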"}, "Micrococcus luteus": {"system": "Micrococcus luteus", "assay": "Antimicrobial activity against Micrococcus luteus DSM 1790 after 16 to 48 hrs by serial dilution method", "format": "functional", "method_in_brief": "as §2"}, "Staphylococcus aureus": {"system": "Staphylococcus aureus", "assay": "Antimicrobial activity against Staphylococcus aureus DSM 346 after 16 to 48 hrs by serial dilution method", "format": "functional", "method_in_brief": "as §2"}, "[2]": {"system": "Mycolicibacterium smegmatis", "assay": "Antimicrobial activity against Mycobacterium smegmatis DSM 44200 after 16 to 48 hrs by serial dilution method", "format": "functional", "method_in_brief": "as §2"}, "L929": {"system": "L929", "assay": "Cytotoxicity against mouse L929 cells after 5 days by MTT assay", "format": "functional, cell-based", "settings": "L929, 120 h", "method_in_brief": "(§3)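 Mouse fibroblast L929 and HeLa-derived KB3.1 cells were seeded at 6 × 10^3 cells/well in 96-well plates. Cells were exposed to compounds for 5 days, and IC50 was determined.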"}, "KB 3-1": {"system": "KB 3-1", "assay": "Cytotoxicity against human KB3-1 cells after 5 days by MTT assay", "format": "functional, cell-based", "settings": "KB 3-1, 120 h", "method_in_brief": "as §3"}, "Escherichia coli": {"system": "Escherichia coli", "assay": "microbe, parasite or virus in culture", "settings": "DSM 498"}}, "note": "The source made the active and inactive calls. No cut-off for these calls is given here.", "data": [{"molecule": "NYSTATIN", "values": [{"measurement": "MIC", "setting": "Mucor plumbeus", "value": 12.5, "unit": "µg/mL"}, {"measurement": "MIC", "setting": "Yamadazyma tenuis", "value": 12.5, "unit": "µg/mL"}, {"measurement": "MIC", "setting": "[1]", "value": 16.7, "unit": "µg/mL"}, {"measurement": "MIC", "setting": "Wickerhamomyces anomalus", "value": 16.7, "unit": "µg/mL"}, {"measurement": "MIC", "setting": "Candida albicans", "value": 16.7, "unit": "µg/mL"}, {"measurement": "MIC", "setting": "Rhodotorula glutinis", "value": 16.7, "unit": "µg/mL"}, {"measurement": "MIC", "setting": "Mucor hiemalis", "value": 16.7, "unit": "µg/mL"}]}, {"molecule": "C[C@@H]1CO[C@@H]2C3=C(CC4[C@H](C(=O)O)CCC5[C@@H]1CC[C@]452)C(=O)C(SC[C@H](O)C(=O)O)=CC3=O", "note": "(stereo partly specified)", "values": [{"measurement": "Activity", "setting": "Mucor plumbeus", "value": "inactive"}, {"measurement": "Activity", "setting": "Yamadazyma tenuis", "value": "inactive"}, {"measurement": "Activity", "setting": "Bacillus subtilis", "value": "inactive"}, {"measurement": "Activity", "setting": "[1]", "value": "inactive"}, {"measurement": "Activity", "setting": "Wickerhamomyces anomalus", "value": "inactive"}, {"measurement": "Activity", "setting": "Candida albicans", "value": "inactive"}, {"measurement": "Activity", "setting": "Rhodotorula glutinis", "value": "inactive"}, {"measurement": "Activity", "setting": "Mucor hiemalis", "value": "inactive"}, {"measurement": "Activity", "setting": "Micrococcus luteus", "value": "inactive"}, {"measurement": "Activity", "setting": "Staphylococcus aureus", "value": "inactive"}, {"measurement": "Activity", "setting": "[2]", "value": "inactive"}]}, {"molecule": "NC[C@H]1O[C@H](O[C@H]2[C@H](O)[C@@H](O[C@H]3O[C@H](CO)[C@@H](O)[C@H](N)[C@H]3O)[C@H](N)C[C@@H]2N)[C@H](O)[C@@H](O)[C@@H]1O", "note": "[KANAMYCIN]", "values": [{"measurement": "MIC", "setting": "[2]", "value": 0.4, "unit": "µg/mL"}]}, {"molecule": "C[C@@H]1CO[C@@H]2C3=C(CC4[C@H](C(=O)O)CCC5[C@@H]1CC[C@]452)C(=O)C=CC3=O", "note": "(stereo partly specified)", "values": [{"measurement": "MIC", "setting": "Mucor plumbeus", "value": 100, "unit": "µg/mL"}, {"measurement": "MIC", "setting": "Yamadazyma tenuis", "value": 25, "unit": "µg/mL"}, {"measurement": "MIC", "setting": "Bacillus subtilis", "value": 50, "unit": "µg/mL"}, {"measurement": "Activity", "setting": "[1]", "value": "inactive"}, {"measurement": "MIC", "setting": "Wickerhamomyces anomalus; Hansenula anomala", "value": 66.7, "unit": "µg/mL"}, {"measurement": "MIC", "setting": "Candida albicans", "value": 33.3, "unit": "µg/mL"}, {"measurement": "MIC", "setting": "Rhodotorula glutinis", "value": 16.7, "unit": "µg/mL"}, {"measurement": "MIC", "setting": "Mucor hiemalis", "value": 8.3, "unit": "µg/mL"}, {"measurement": "MIC", "setting": "Micrococcus luteus", "value": 66.7, "unit": "µg/mL"}, {"measurement": "MIC", "setting": "Staphylococcus aureus", "value": 33.3, "unit": "µg/mL"}, {"measurement": "Activity", "setting": "[2]", "value": "inactive"}, {"measurement": "IC50", "setting": "L929", "value": 7.5, "unit": "µg/mL"}, {"measurement": "IC50", "setting": "KB 3-1", "value": 8.5, "unit": "µg/mL"}]}, {"molecule": "O=C(O)c1cn(C2CC2)c2cc(N3CCNCC3)c(F)cc2c1=O", "note": "[CIPROFLOXACIN]", "values": [{"measurement": "MIC", "setting": "Escherichia coli", "value": 3.1, "unit": "µg/mL"}]}, {"molecule": "C[C@@H]1CO[C@@H]2C3=C(C(=O)C=CC3=O)[C@H]3OC(=O)[C@@H]4CC[C@H]5[C@@H]1CC[C@@]25[C@@H]34", "note": "(racemic)", "values": [{"measurement": "MIC", "setting": "Mucor plumbeus", "value": 100, "unit": "µg/mL"}, {"measurement": "MIC", "setting": "Yamadazyma tenuis", "value": 100, "unit": "µg/mL"}, {"measurement": "MIC", "setting": "Bacillus subtilis", "value": 100, "unit": "µg/mL"}, {"measurement": "Activity", "setting": "[1]", "value": "inactive"}, {"measurement": "MIC", "setting": "Wickerhamomyces anomalus; Hansenula anomala", "value": 66.7, "unit": "µg/mL"}, {"measurement": "Activity", "setting": "Candida albicans", "value": "inactive"}, {"measurement": "MIC", "setting": "Rhodotorula glutinis", "value": 33.3, "unit": "µg/mL"}, {"measurement": "MIC", "setting": "Mucor hiemalis", "value": 16.7, "unit": "µg/mL"}, {"measurement": "Activity", "setting": "Micrococcus luteus", "value": "inactive"}, {"measurement": "MIC", "setting": "Staphylococcus aureus", "value": 66.7, "unit": "µg/mL"}, {"measurement": "Activity", "setting": "[2]", "value": "inactive"}, {"measurement": "IC50", "setting": "L929", "value": 2.2, "unit": "µg/mL"}, {"measurement": "IC50", "setting": "KB 3-1", "value": 2.8, "unit": "µg/mL"}]}, {"molecule": "C[C@@H]1CO[C@@H]2c3c(O)cc4scnc4c3C[C@H]3[C@H](C(=O)O)CC[C@H]4[C@@H]1CC[C@@]243", "values": [{"measurement": "Activity", "setting": "Mucor plumbeus", "value": "inactive"}, {"measurement": "MIC", "setting": "Yamadazyma tenuis", "value": 100, "unit": "µg/mL"}, {"measurement": "Activity", "setting": "Bacillus subtilis", "value": "inactive"}, {"measurement": "Activity", "setting": "[1]", "value": "inactive"}, {"measurement": "MIC", "setting": "Wickerhamomyces anomalus; Hansenula anomala", "value": 66.7, "unit": "µg/mL"}, {"measurement": "Activity", "setting": "Candida albicans", "value": "inactive"}, {"measurement": "MIC", "setting": "Rhodotorula glutinis", "value": 33.3, "unit": "µg/mL"}, {"measurement": "Activity", "setting": "Mucor hiemalis", "value": "inactive"}, {"measurement": "Activity", "setting": "Micrococcus luteus", "value": "inactive"}, {"measurement": "Activity", "setting": "Staphylococcus aureus", "value": "inactive"}, {"measurement": "Activity", "setting": "[2]", "value": "inactive"}]}, {"molecule": "CC1(C)S[C@@H]2[C@H](NC(=O)Cc3ccccc3)C(=O)N2[C@H]1C(=O)O", "note": "[PENICILLIN G]", "values": [{"measurement": "MIC", "setting": "Bacillus subtilis", "value": 6.3, "unit": "µg/mL"}]}, {"molecule": "CC(=O)N[C@@H](CSC1=CC(=O)C2=C(CC3[C@H](C(=O)O)CCC4[C@@H]5CC[C@]34[C@@H]2OC[C@H]5C)C1=O)C(=O)O", "note": "(stereo partly specified)", "values": [{"measurement": "Activity", "setting": "Mucor plumbeus", "value": "inactive"}, {"measurement": "MIC", "setting": "Yamadazyma tenuis", "value": 100, "unit": "µg/mL"}, {"measurement": "Activity", "setting": "Bacillus subtilis", "value": "inactive"}, {"measurement": "Activity", "setting": "[1]", "value": "inactive"}, {"measurement": "MIC", "setting": "Wickerhamomyces anomalus; Hansenula anomala", "value": 66.7, "unit": "µg/mL"}, {"measurement": "Activity", "setting": "Candida albicans", "value": "inactive"}, {"measurement": "MIC", "setting": "Rhodotorula glutinis", "value": 33.3, "unit": "µg/mL"}, {"measurement": "Activity", "setting": "Mucor hiemalis", "value": "inactive"}, {"measurement": "Activity", "setting": "Micrococcus luteus", "value": "inactive"}, {"measurement": "Activity", "setting": "Staphylococcus aureus", "value": "inactive"}, {"measurement": "Activity", "setting": "[2]", "value": "inactive"}]}, {"molecule": "CN(C)[C@@H]1C(O)=C(C(N)=O)C(=O)[C@@]2(O)C(O)=C3C(=O)c4c(O)cccc4[C@@](C)(O)[C@H]3[C@H](O)[C@@H]12", "note": "[OXYTETRACYCLINE]", "values": [{"measurement": "MIC", "setting": "Micrococcus luteus", "value": 0.4, "unit": "µg/mL"}, {"measurement": "MIC", "setting": "Staphylococcus aureus", "value": 6.7, "unit": "µg/mL"}]}]}
